From the M2OR odorant receptor database

How the values were obtained:
Conditions in all cases: stereoisomer not certain
OR10G2 (Homo sapiens) = target: T1, OR10G2 (Homo sapiens) (UniProt Q8NGC3)
T1 sequence (whole entry): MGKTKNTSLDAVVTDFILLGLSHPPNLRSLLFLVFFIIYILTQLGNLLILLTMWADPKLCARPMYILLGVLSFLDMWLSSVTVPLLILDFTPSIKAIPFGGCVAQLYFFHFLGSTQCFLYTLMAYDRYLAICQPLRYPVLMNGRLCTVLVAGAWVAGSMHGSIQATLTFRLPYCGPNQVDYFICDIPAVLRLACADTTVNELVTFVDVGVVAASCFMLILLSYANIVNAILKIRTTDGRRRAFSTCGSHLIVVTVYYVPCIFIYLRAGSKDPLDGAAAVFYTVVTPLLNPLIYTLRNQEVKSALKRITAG
Summary of the method: (§1)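 Transient luciferase assays in mammalian cell lines were common, though methods varied by source. The values come from published papers and their supplementary material, with extra details from the original authors when needed. Responsive refers to a measured signal the original authors judged statistically different from baseline, and non-responsive (inactive) to the remainder.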

OR10G3 (Homo sapiens) = target: T2, OR10G3 (Homo sapiens) (UniProt Q8NGC4)
T2 sequence (whole entry): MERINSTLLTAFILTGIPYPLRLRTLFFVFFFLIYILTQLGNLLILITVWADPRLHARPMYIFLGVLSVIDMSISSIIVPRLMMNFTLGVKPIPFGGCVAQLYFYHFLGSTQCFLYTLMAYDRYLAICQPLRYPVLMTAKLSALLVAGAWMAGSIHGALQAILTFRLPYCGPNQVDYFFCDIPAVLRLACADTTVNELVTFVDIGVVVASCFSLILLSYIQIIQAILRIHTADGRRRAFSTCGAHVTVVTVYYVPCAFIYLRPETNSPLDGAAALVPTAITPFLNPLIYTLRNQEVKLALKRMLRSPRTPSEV
Summary of the method: as §1

OR10G4 (Homo sapiens) = target: T3, OR10G4 (Homo sapiens) (UniProt Q8NGN3)
T3 sequence (whole entry): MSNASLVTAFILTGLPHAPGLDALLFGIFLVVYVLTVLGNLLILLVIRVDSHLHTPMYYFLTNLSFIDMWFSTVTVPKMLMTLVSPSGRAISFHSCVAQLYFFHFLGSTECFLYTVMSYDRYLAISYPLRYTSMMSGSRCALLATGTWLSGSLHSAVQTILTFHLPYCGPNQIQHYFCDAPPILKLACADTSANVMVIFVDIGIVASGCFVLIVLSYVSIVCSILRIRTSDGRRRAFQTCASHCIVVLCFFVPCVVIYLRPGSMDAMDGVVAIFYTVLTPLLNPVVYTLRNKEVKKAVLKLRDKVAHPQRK
Summary of the method: as §1

OR10G6 (Homo sapiens) = target: T4, OR10G6 (Homo sapiens) (UniProt Q8NH81)
T4 sequence (whole entry): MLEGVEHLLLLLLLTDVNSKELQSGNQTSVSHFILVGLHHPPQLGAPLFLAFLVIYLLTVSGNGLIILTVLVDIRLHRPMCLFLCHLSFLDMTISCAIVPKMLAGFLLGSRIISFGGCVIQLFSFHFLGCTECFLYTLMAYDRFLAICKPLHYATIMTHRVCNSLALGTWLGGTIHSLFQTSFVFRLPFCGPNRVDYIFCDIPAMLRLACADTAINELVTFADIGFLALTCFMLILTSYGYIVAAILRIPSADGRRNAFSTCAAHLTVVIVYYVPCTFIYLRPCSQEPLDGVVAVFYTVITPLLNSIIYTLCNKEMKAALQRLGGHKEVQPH
Summary of the method: as §1

OR10G7 (Homo sapiens) = target: T5, OR10G7 (Homo sapiens) (UniProt Q8NGN6)
T5 sequence (whole entry): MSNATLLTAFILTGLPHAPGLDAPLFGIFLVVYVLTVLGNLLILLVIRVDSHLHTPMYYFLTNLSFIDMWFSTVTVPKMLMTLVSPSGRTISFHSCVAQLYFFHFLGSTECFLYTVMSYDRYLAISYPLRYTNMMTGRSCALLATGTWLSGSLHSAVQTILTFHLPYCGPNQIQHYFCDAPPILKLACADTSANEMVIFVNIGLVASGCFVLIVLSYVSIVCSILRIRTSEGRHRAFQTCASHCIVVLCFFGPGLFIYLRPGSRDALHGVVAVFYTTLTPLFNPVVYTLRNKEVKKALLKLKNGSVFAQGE
Summary of the method: as §1

OR10G8 (Homo sapiens) = target: T6, OR10G8 (Homo sapiens) (UniProt Q8NGN5)
T6 sequence (whole entry): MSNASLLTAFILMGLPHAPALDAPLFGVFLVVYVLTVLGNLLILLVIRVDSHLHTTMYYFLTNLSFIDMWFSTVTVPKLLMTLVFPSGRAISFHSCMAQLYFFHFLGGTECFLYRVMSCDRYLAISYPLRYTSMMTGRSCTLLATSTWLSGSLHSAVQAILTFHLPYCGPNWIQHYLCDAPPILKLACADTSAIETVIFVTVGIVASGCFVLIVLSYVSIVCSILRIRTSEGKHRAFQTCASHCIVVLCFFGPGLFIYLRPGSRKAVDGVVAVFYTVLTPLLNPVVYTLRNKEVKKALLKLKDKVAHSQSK
Summary of the method: as §1

OR10G9 (Homo sapiens) = target: T7, OR10G9 (Homo sapiens) (UniProt Q8NGN4)
T7 sequence (whole entry): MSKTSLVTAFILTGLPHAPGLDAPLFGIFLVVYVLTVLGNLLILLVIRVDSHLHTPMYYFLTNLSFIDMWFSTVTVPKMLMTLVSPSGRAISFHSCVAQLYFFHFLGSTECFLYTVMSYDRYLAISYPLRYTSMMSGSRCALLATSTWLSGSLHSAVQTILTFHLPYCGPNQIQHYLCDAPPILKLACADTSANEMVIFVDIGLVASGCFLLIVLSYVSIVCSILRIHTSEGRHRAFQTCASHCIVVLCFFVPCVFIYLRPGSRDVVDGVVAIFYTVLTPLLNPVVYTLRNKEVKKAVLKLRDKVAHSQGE
Summary of the method: as §1

OR10H1 (Homo sapiens) = target: T8, OR10H1 (Homo sapiens) (UniProt Q9Y4A9)
T8 sequence (whole entry): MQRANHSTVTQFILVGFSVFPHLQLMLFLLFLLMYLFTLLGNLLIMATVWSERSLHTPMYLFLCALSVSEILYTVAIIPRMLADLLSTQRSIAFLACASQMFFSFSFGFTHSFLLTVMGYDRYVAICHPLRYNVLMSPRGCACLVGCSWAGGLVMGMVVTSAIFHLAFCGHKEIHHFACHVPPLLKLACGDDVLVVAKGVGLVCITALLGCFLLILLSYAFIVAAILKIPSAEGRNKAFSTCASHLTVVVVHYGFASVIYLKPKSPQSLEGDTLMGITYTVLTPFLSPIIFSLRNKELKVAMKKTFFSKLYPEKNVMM
Summary of the method: as §1

OR10H2 (Homo sapiens) = target: T9, OR10H2 (Homo sapiens) (UniProt O60403)
T9 sequence (whole entry): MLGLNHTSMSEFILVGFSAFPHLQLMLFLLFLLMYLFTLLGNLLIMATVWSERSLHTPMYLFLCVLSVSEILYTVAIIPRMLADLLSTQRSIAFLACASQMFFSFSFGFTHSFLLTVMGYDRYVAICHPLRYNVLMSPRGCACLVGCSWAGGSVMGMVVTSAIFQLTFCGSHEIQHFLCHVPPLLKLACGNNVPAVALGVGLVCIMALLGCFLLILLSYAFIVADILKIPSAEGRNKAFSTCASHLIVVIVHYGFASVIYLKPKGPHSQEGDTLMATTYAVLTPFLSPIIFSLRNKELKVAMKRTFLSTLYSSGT
Summary of the method: as §1

OR10H3 (Homo sapiens) = target: T10, OR10H3 (Homo sapiens) (UniProt O60404)
T10 sequence (whole entry): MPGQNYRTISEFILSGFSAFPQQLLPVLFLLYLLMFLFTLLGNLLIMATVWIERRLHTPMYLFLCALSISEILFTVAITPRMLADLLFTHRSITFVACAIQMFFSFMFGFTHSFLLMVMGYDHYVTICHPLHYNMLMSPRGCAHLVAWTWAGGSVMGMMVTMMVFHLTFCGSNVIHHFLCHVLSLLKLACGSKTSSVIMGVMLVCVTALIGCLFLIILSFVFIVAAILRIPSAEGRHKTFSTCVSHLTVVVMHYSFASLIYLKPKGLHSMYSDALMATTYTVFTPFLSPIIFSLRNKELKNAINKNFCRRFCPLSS
Summary of the method: as §1

Measured: odorant receptor agonist call;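 further: active if original authors judged signal statistically different from baseline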

CCCCC(S)C(C)CO (stereo not given)
inactive: OR10G2 (Homo sapiens) | OR10G3 (Homo sapiens) | OR10G4 (Homo sapiens) | OR10G6 (Homo sapiens) | OR10G7 (Homo sapiens) | OR10G8 (Homo sapiens) | OR10G9 (Homo sapiens) | OR10H1 (Homo sapiens) | OR10H2 (Homo sapiens) | OR10H3 (Homo sapiens)
